Source: PubChem BioAssay (several laboratories)
RanGTP-Impb inh: disruptors of Ran-importin-beta complex formation – biochemical, FRET, CFP-Ran, YFP-importin-beta, homogeneous, primary screen. inhibition, % (concentration not given with the values). cell-free CFP-Ran/YFP-importin-beta FRET ratio. AID 2216. 300,000 tested, 1.1% active;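 active means more than half of the replicate wells show a fall in the fluorescence ratio signal beyond about 16%, limit read from the data, passing the limit was not always enough; inconclusive means exactly half of the replicate wells pass the set limit; inactive means fewer than half of replicates pass the limit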;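 further: 0% = DMSO wells and 100% = Ran loaded with GDP instead of GTP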
Runt-SMMHC FRET: Runt domain-CBFb-SMMHC interaction inhibition; Q01196+Q13951; Cerulean-Runt/Venus-CBFb-SMMHC FRET ratio 530/480, 1 h; inhibition, % at 20 µM; 220,000 tested, 0.74% active;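 active means mean inhibition across duplicate retests at 20 µM reaching about 50%, limit read from the data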;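 further: 0% = DMSO wells and 100% = wells with excess untagged CBFb-SMMHC; inhibitors lower the FRET ratio by blocking Runt binding to CBFb-SMMHC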
DSG3 Ab inh: human desmoglein-3 autoantibody binding inhibition. binding (percent of control), % at 10 µM. DSG3-coupled beads, scFv-anti-DSG3-GFP binding, flow cytometry; active compounds read low. 310,000 tested, 0.48% active. P32926;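 active means binding more than 3 SD below its plate's average and above zero; inconclusive means below that plate limit but binding exactly zero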;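 further: hits lower antibody fragment binding to DSG3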
Target sequence (P32926 whole entry, looked up, the tested form may be a part): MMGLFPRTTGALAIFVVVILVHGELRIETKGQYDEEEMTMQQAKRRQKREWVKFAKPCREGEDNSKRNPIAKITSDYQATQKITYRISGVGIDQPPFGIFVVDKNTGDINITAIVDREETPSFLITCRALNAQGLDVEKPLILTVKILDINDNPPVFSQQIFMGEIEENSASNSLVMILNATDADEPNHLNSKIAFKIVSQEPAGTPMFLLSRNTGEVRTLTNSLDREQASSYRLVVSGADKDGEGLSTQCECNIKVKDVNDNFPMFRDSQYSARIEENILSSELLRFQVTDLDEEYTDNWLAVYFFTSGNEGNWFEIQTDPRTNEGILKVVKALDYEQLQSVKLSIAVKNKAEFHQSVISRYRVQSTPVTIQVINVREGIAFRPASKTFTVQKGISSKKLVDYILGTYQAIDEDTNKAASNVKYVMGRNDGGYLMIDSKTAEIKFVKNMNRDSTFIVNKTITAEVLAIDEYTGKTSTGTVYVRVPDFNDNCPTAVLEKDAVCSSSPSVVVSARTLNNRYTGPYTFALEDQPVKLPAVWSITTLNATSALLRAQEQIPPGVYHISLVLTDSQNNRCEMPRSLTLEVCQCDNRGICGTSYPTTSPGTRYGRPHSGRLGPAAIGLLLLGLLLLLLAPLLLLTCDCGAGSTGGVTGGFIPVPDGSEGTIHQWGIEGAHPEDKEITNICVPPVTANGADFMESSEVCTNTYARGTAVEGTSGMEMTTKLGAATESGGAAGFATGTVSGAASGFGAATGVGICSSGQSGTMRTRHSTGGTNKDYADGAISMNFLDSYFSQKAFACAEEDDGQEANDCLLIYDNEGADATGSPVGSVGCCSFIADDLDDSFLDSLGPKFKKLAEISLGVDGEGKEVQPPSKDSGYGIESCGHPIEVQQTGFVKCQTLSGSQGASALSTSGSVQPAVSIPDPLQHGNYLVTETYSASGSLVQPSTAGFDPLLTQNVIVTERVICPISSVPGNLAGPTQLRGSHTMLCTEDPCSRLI
Hck-Nef inh: inhibitors of human Hck kinase activated by Nef; P08631; Recombinant Hck-YEEI plus Nef, Z-Lyte FRET kinase assay; inhibition, % at 20 µM; 220,000 tested, 0.68% active;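 active means Hck-Nef kinase inhibition above about 50%, limit read from the data; inactive means inhibition below that limit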;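 further: 0% = DMSO with Hck plus Nef and 100% = Hck alone without Nef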
Runt-CBFb FRET: Runt domain-CBFb interaction inhibition; 220,000 tested, 0.46% active; Cerulean-Runt/Venus-CBFb FRET ratio 530/480, 1 h; AID 1496; Q01196+Q13951; inhibition, % at 20 µM;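 active means inhibition over about 50% at 20 µM in the single-dose screen, limit read from the data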;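 further: 0% = DMSO wells and 100% = excess unlabeled CBFb competitor control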
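Assay system: Cerulean-Runt domain fusion protein, energy donor; Signal: fluorescence energy transfer, 422 nm excitation, 530/480 nm emission; Timing: 1 h compound exposure, room temperature; Control set: unlabeled CBFb; Medium: Tris buffer pH 7.5 with salts and BSA; Compound: single test concentration of 20 µM, 1% DMSO final; Probe or stimulus: Venus-CBFb 100 nM.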
p-CIP stab down: lowers stability of the mouse p/CIP coactivator protein; Q05BA5; F442A p/CIP-EGFP cells, EGFP fluorescence, 16 h; decrease of EGFP signal, % at 10 µM; 290,000 tested, 0.01% active; AID 1984;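 active means EGFP signal decrease of at least 30% at 10 µM or well 3 SD below plate mean, unless failing retest; inactive means the rest, including hits failing retest or dose response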
Hck Nef conf: confirmation of Hck-Nef kinase inhibitors; shares compounds with Hck-Nef inh; Recombinant Hck-YEEI:Nef, Z-Lyte FRET kinase assay; calls only at 10 µM; 1,300 tested, 28% active; AID 463188;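 active means average inhibition of at least 50%, with Z-scores no higher than 3 in both the phospho-tyrosine peptide and fluorescence counterscreens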
An asterisk follows results filed as active; i = inactive; ? = inconclusive; . = no result shown; + = active, no number. Compounds with a hit are over-represented: about 2.1% of the library has one in this group of screens.

SMILES | RanGTP-Impb inh | Runt-SMMHC FRET | DSG3 Ab inh | Hck-Nef inh | Runt-CBFb FRET | p-CIP stab down | Hck Nef conf
C[C@@H]1CN([C@H](C)CO)C(=O)c2cc(NS(=O)(=O)c3cn(C)cn3)ccc2O[C@H]1CN(C)C(=O)Nc1ccccc1 | . | . | 101 | . | . | . | .
CCOc1cc(/C=N\Nc2nc(-c3ccc(C)cc3)c(NC(C)=O)s2)ccc1O | 2 | -1 | 98 | 97* | 7 | -7 | +
CCOC(=O)c1c(NC(=O)c2ccccc2Cl)sc2c1CCc1ccccc1-2 | 1 | 9 | 89 | 11 | 36 | 5 | .
O=C(N/N=C/c1c(O)n(-c2ccccc2Cl)c(=O)c2ccccc12)c1cccnc1 | 3 | 86* | 110 | 0 | 20 | -9 | .
COc1cccc(NC(=O)Cn2c(=O)n(-c3cc(OC)c(OC)c(OC)c3)c(=O)c3ccccc32)c1 | -2 | -2 | 81 | 124* | 1 | 4 | i
O=C(CNC(=O)c1ccc2c(c1)OCCO2)N=Nc1c(O)[nH]c2ccccc12 | 0 | . | . | . | . | -8 | .
Cc1cccc(C)c1NC(=O)CN(C)C(=O)c1ccc(OCc2ccccc2)cc1 | . | . | 102 | . | . | . | .
Cc1cccc(N=C2NC(=O)/C(=C/C=C/c3ccco3)S2)c1C | -4 | -10 | 98 | 74* | 22 | -16 | i
O=C(Cc1ccc(S(=O)(=O)N2CCOCC2)s1)Nc1cc(C(F)(F)F)ccc1N1CCCC1 | 9 | . | 104 | . | . | . | .
CCSc1nnc(NC(=O)c2ccco2)s1 | 2 | 2 | . | 101* | 1 | -7 | i
CCC(C)Nc1cc(C)c(C#N)c2nc3ccccc3n12 (configuration not stated) | 7 | . | 98 | . | . | -14 | .
N#C/C(=C\c1ccc(O)c(O)c1)C(=O)Nc1ccccc1 | . | . | 107 | . | . | . | .
COc1ccc(CCN2CC(C(=O)NCc3cccc4[nH]ccc34)CCC2=O)cc1 (configuration not stated) | 1 | . | 108 | . | . | 6 | .
Cc1cc(NCCN2CCCCC2)n2c(nc3ccccc32)c1C#N | 8 | 14 | . | 29 | 6 | 1 | .
C(=N\Nc1ncnc2nc[nH]c12)/c1cccs1 | -6 | 1 | 99 | 82* | 1 | -2 | +
Oc1cccc(/C=N/Nc2cc(N3CCOCC3)nc(N3CCOCC3)n2)c1 | 6 | 2 | 98 | 6 | 1 | -21 | .
COc1cc(NC(=S)Nc2ccccn2)cc(OC)c1OC | -1 | 2 | 107 | 81* | 1 | -5 | +
CC(=O)c1ccc2c(c1)C1C=CCC1C(C(=O)O)N2 (configuration not stated) | . | 43 | . | 74* | 28 | -2 | +
O=C(O)c1cccc(N2C(=O)/C(=C/c3ccc(SCc4ccc(Cl)cc4)o3)SC2=S)c1 | . | 9 | 91 | 82* | 36 | -11 | +
COCCn1c(=O)[nH]c2cc(C(=O)NCC3CCCO3)ccc2c1=O (configuration not stated) | 2 | 1 | 78 | 5 | 2 | 17 | .
CC(/C=C1\SC(=S)N(NS(=O)(=O)c2ccc(C)cc2)C1=O)=C\c1ccccc1 | 0 | -5 | 104 | 99* | -6 | 1 | +
Cc1nn(CC(=O)Nc2ccccc2C(F)(F)F)c(=O)c2cccn12 | 4 | . | 111 | . | . | 9 | .
COc1cc(/C=C/c2ccc3cccc(OC)c3n2)c(O)c([N+](=O)[O-])c1 | 0 | -1 | 102 | 69* | 0 | -2 | +
Cc1cc(C)c2cc(CN(CCO)Cc3nnnn3Cc3ccccc3)c(=O)[nH]c2c1 | 0 | 2 | . | 85* | 0 | 3 | i
O=C(Nc1nc2c(s1)CN(Cc1ccccc1)CC2)C1CCC1 | 2 | 130* | 106 | 29 | 42 | -14 | .
SMILES | RanGTP-Impb inh | Runt-SMMHC FRET | DSG3 Ab inh | Hck-Nef inh | Runt-CBFb FRET | p-CIP stab down | Hck Nef conf
Cc1csc(=O)n1CC(=O)OC(C)C(=O)Nc1cccc(Cl)c1 (configuration not stated) | 1 | . | 99 | . | . | . | .
O=C(NC(=S)Nc1ccc(Cc2ccncc2)cc1)c1ccccc1F | -2 | -3 | . | 35 | -3 | -12 | .
CC(=O)Nc1ccc(-c2csc(NC(=O)C3CC(=O)N(c4ccc5c(c4)OCCO5)C3)n2)cc1 (configuration not stated) | -4 | -4 | 100 | 51* | -1 | -16 | i
CC1=NOC(=O)/C1=C\c1ccc(-c2ccccc2Br)o1 | 0 | 62 | 87 | 52* | . | -5 | i
OC1COC(c2ccccc2)OC1C(O)C1OC(c2ccccc2)OCC1O (configuration not stated) | . | . | 126 | . | . | . | .
COCCNC(=O)/C(C#N)=C/c1ccc(OC(=O)c2cccs2)c(OC)c1 | 1 | 1 | . | 22 | -2 | -38 | .
Cc1ccc(/C=C2/SC(=S)N(c3ccc(S(=O)(=O)Nc4nccs4)cc3)C2=O)cc1 | 0 | -13 | 95 | 59* | -3 | -16 | i
O=C1NC(=S)N/C1=C/c1ccc2ccccc2c1 | 26* | . | 95 | . | . | -8 | .
CCOC(=O)/C(C#N)=C\C=C1C=CN(C)C=C1 | 51* | -86 | 118 | -2 | . | -139 | .
COc1cc([N+](=O)[O-])cc(/C=N/NC(=O)C(C)Nc2ccccc2C)c1O (configuration not stated) | -2 | -1 | 100 | 101* | -5 | -8 | +
Cc1cc(C)c(C(=O)CN2C(=O)NC3(CCCCCC3)C2=O)cc1C | 4 | 4 | 85 | 19 | -2 | -7 | .
C=CCNC(=O)c1c(N)n(-c2cccc(S(N)(=O)=O)c2)c2nc3ccccc3nc12 | . | 38 | 114 | 58* | 80* | -14 | i
CCCCn1c(N)c(N(Cc2ccccc2OC)C(=O)CN2C(=O)NC(C)(c3ccccc3)C2=O)c(=O)[nH]c1=O (configuration not stated) | 6 | . | 121 | . | . | . | .
Cc1cn([C@H]2C[C@H](O)[C@@H](CNCc3cnc(N4CCOCC4)s3)O2)c(=O)[nH]c1=O | . | . | 111 | . | . | . | .
N#CCC(CNc1ncc(C(F)(F)F)cc1Cl)OC(=O)c1ccc(Cl)cc1Cl (configuration not stated) | 0 | -6 | 93 | 0 | -4 | -14 | .
CC1(C)CC(=O)C=C(c2ccccc2-c2ccc(S(C)(=O)=O)cc2)C1=O | . | . | 100 | . | . | . | .
Cc1ccc(N2C(=O)CC(N3CCN(c4ccc(F)cc4)CC3)C2=O)c(C)c1 (configuration not stated) | -2 | . | 107 | . | . | -8 | .
O=C(N=Nc1ccc(NOC(=O)c2ccccc2Br)cc1)c1ccccc1O | 6 | -2 | . | 68* | 4 | 0 | i
O=C(NNc1ccccc1C(F)(F)F)c1sccc1Br | -3 | 0 | . | 1 | -1 | -4 | .
